{"data": "Published values pooled from the literature", "target": "Serine/threonine-protein kinase BRSK2 (BRSK2, Homo sapiens, UniProt Q8IWQ3)", "Sequence (Q8IWQ3 1-736, as in one of the studies)": "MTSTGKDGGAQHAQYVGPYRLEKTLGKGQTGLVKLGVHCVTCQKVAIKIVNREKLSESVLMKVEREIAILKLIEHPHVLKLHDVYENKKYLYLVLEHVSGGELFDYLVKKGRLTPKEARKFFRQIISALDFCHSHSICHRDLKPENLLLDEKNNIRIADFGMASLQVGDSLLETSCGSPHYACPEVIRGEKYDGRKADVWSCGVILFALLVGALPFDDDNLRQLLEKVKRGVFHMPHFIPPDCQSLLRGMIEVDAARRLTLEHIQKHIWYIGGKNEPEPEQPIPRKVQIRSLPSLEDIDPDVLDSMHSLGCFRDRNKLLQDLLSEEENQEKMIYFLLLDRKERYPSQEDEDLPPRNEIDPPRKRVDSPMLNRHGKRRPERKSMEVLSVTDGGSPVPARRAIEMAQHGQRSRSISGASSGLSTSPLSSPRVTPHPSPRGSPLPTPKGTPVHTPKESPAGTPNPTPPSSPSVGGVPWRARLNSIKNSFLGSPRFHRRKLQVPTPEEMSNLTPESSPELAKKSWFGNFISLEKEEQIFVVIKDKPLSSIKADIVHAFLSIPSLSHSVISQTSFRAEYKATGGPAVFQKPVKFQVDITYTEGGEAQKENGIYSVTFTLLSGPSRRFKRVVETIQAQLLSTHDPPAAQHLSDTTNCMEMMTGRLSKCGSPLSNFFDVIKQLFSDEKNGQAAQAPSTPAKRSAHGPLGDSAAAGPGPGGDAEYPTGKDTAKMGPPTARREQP", "note": "Each line is one published result; the experiments were not run side by side."}
{"Compound": "COc1cc(Nc2cnc(C#N)c(O[C@H](C)CN(C)C)n2)ncc1-c1cnn(C)c1", "read-out": "enzyme activity", "action": "inhibitor", "technique": "radiometric", "tested at": "10 µM", "endpoint": "remaining activity", "value": "14%"}
{"Compound": "Oc1cccc(-c2nc(N3CCOCC3)c3oc4ncccc4c3n2)c1", "read-out": "enzyme activity", "action": "inhibitor", "tested at": "10 µM", "endpoint": "remaining activity", "value": "99%"}
{"Compound": "Cc1ccc(C(=O)Nc2ccc(CN3CCN(C)CC3)c(C(F)(F)F)c2)cc1C#Cc1cnc2cccnn12", "read-out": "enzyme activity", "action": "inhibitor", "tested at": "23.5 nM", "endpoint": "remaining activity", "value": "92%"}
{"Compound": "Nc1nc(NC2CCCCC2)sc1C(=O)c1ccccc1", "read-out": "enzyme activity", "action": "inhibitor", "tested at": "10 µM", "endpoint": "remaining activity", "value": "93%"}
{"Compound": "O=C(Nc1cnn(-c2csc(C(=O)NC3COC3)c2)c1)Nc1ccccc1Cl", "read-out": "enzyme activity", "action": "inhibitor", "tested at": "5 µM", "endpoint": "remaining activity", "value": "102%"}
{"Compound": "Cc1cc(-n2nc(Cc3cc(F)cc(C(F)(F)F)c3)nc2C)ccc1C(N)=O", "read-out": "cell-free assay", "technique": "competition with immobilised ligand", "tested at": "1 µM", "endpoint": "remaining binding", "value": "77%"}
{"Compound": "COc1cc(Cl)c(C(=O)N[C@@H](CN[C@H]2CC[C@@H](N)CC2)Cc2ccc(C#N)cc2)cc1-c1ccc(CN[C@H](C)c2ccc(C)cc2)o1", "read-out": "enzyme activity", "action": "inhibitor", "tested at": "1 µM", "endpoint": "remaining activity", "value": "99%"}
{"Compound": "CNC(=O)c1cc(Oc2ccc(NC(=O)Nc3ccc(Cl)c(C(F)(F)F)c3)cc2)ccn1", "read-out": "cell-free assay", "tested at": "0.5 µM", "endpoint": "remaining signal", "value": "103%"}
{"Compound": "FC(F)(F)c1ccc2c(c1)nc(-c1cccnc1)n2C1CC1", "read-out": "cell-free assay", "technique": "competition with immobilised ligand", "tested at": "1 µM", "endpoint": "remaining binding", "value": "90%"}
{"Compound": "CCN(CC)c1ccc(C2=NNC(=O)CC2C)cc1[N+](=O)[O-] (stereo not shown)", "read-out": "enzyme activity", "action": "inhibitor", "tested at": "10 µM", "endpoint": "remaining activity", "value": "104%"}
{"Compound": "CCc1ccccc1C(=O)Nc1n[nH]c2c(C)c(F)c(C3C(C#N)=C(C)N(C)C(C)=C3C#N)cc12", "read-out": "cell-free assay", "technique": "competition with immobilised ligand", "tested at": "1 µM", "endpoint": "remaining binding", "value": "36%"}
{"Compound": "CCN(CC)CCNC(=O)c1c(C)[nH]c(/C=C2\\C(=O)Nc3ccc(F)cc32)c1C", "read-out": "enzyme activity", "action": "inhibitor", "tested at": "10 µM", "endpoint": "inhibition", "value": "82%"}
{"Compound": "CC(C)(C)c1nc2c(s1)c1nc(N)ncc1c1ccc(NS(=O)(=O)c3c(F)cccc3F)c(F)c12", "read-out": "enzyme activity", "action": "inhibitor", "technique": "radiometric", "tested at": "1 µM", "endpoint": "remaining activity", "value": "88%"}
{"Compound": "Cc1c(C(=O)O)cc(-c2ccc(C3CCNCC3)cc2)c2ccc(-c3ccc(C(F)(F)F)cc3)cc12", "read-out": "binding", "technique": "competition with immobilised ligand", "tested at": "1 µM", "endpoint": "remaining binding", "value": "100%"}
{"Compound": "Cc1ccc(Nc2nccc(N(C)c3ccc4c(C)n(C)nc4c3)n2)cc1S(N)(=O)=O", "read-out": "enzyme activity", "action": "inhibitor", "tested at": "0.3 µM", "endpoint": "inhibition", "value": "1%"}
{"Compound": "O=C1NC(=O)c2cc(Nc3ccc(F)cc3)c(Nc3ccc(F)cc3)cc21", "read-out": "cell-free assay", "tested at": "0.5 µM", "endpoint": "remaining signal", "value": "96.8%"}
{"Compound": "Nc1ncnc2occ(-c3ccc(NC(=O)Nc4cc(C(F)(F)F)ccc4F)cc3)c12", "read-out": "cell-free assay", "action": "inhibitor", "tested at": "20 µM", "endpoint": "remaining signal", "value": "6.6%"}
{"Compound": "N#CCCc1ccc2c(c1)-c1[nH]c3ccc([N+](=O)[O-])cc3c1CC(=O)N2", "read-out": "cell-free assay", "tested at": "0.5 µM", "endpoint": "remaining signal", "value": "42%"}
{"Compound": "FC(F)(F)Oc1cccc(-c2cnc3ccc(-c4ccncc4)nn23)c1", "read-out": "enzyme activity", "action": "inhibitor", "technique": "radiometric", "tested at": "1 µM", "endpoint": "activity vs control", "value": "81%"}
{"Compound": "CNCc1ccccc1-c1csc([C@@H](C)Nc2nc(C)nc3cc(OC)c(OC)cc23)c1", "read-out": "cell-free assay", "technique": "competition with immobilised ligand", "tested at": "1 µM", "endpoint": "remaining binding", "value": "100%"}
{"Compound": "CC(C)(C)C(=O)c1sc(NC2CCCCC2)nc1N", "read-out": "enzyme activity", "action": "inhibitor", "tested at": "10 µM", "endpoint": "remaining activity", "value": "95%"}
{"Compound": "CCOC(=O)c1cc2cc(-c3cc(C(=O)NCc4ccc(C(=O)O)cc4)nn3C)ccc2[nH]1", "read-out": "cell-free assay", "technique": "competition with immobilised ligand", "tested at": "0.1 µM", "endpoint": "remaining binding", "value": "67%"}
{"Compound": "Cc1sc(C(=O)NC2COC2)cc1-n1cc(NC(=O)Nc2c(F)cccc2Cl)cn1", "read-out": "enzyme activity", "action": "inhibitor", "tested at": "10 µM", "endpoint": "remaining activity", "value": "102%"}
{"Compound": "CN(C)S(=O)(=O)c1ccc2c(c1)/C(=C/c1cc3c([nH]1)CCCC3)C(=O)N2", "read-out": "cell-free assay", "tested at": "0.5 µM", "endpoint": "remaining signal", "value": "48.7%"}
{"Compound": "CSc1cccnc1N1CCN(Cc2nc3ccccc3[nH]2)CC1", "read-out": "cell-free assay", "technique": "competition with immobilised ligand", "tested at": "1 µM", "endpoint": "remaining binding", "value": "100%"}
{"Compound": "CCCS(=O)(=O)Nc1ccc(F)c(C(=O)c2c[nH]c3ncc(-c4ccc(Cl)cc4)cc23)c1F", "read-out": "enzyme activity", "action": "inhibitor", "tested at": "1 µM", "endpoint": "inhibition", "value": "< 10%"}
{"Compound": "FC(F)c1nc2ccccc2n1-c1nc(N2CCOCC2)nc(N2CCOCC2)n1", "read-out": "enzyme activity", "action": "inhibitor", "tested at": "10 µM", "endpoint": "remaining activity", "value": "88%"}
{"Compound": "CCS(=O)(=O)c1cc2cc(C[C@](O)(CC(C)(C)c3ccc(F)cc3C(N)=O)C(F)(F)F)[nH]c2cn1", "read-out": "cell-free assay", "technique": "competition with immobilised ligand", "tested at": "1 µM", "endpoint": "remaining binding", "value": "100%"}
